# Experimental data as given in PubChem BioAssay.
# Calls of active or inactive are those of the source.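 The calls were made as follows, unless noted: active = compounds giving at least 50% inhibition in the cell-based MKP-3 phosphatase rescue imaging test; inactive = the rest.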
# How the values were obtained:
# [1] = inhibitors of TNFa-induced NFkB p65 translocation, primary screen, imaging, HUVEC, MLSMR starter and 10KST1 sets (AID 438;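 active = inhibition above 20% together with a positive visual image hit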;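 also: compound added about 3h40 before a 20 min TNFalpha stimulation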;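 as to inhibition: signal is the nuclear over cytoplasmic p65 intensity ratio per well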); details: HUVEC TNFa-induced p65 nuclear translocation; cell count: measured here: nuclei count (cytotoxicity indicator), at 2.08 µM; inhibition: at 2 µM, stronger effect = higher value, 0% TNFa-plus-vehicle, 100% no-TNFa wells
# [2] = endothelial E-selectin expression blockers – imaging, HUVEC, immunofluorescence, MLSMR starter and 10KST1 sets, primary screen (AID 487;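 active = visually confirmed hit in the image check and inhibition above 20%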;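 as to inhibition: signal is fraction of cell area covered by stained E-selectin grains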;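 as to nuclei count: 100% = median nuclei count of all wells on the same plate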); details: HUVEC TNFalpha-induced E-selectin immunofluorescence imaging, at 2 µM; inhibition: stronger effect = higher value; nuclei count: measured here: cell number, toxicity
# [3] = Primary imaging screen for DUSP6 inhibitors that restore phospho-Erk in transfected HeLa cells, chemical complementation (AID 609); details: HeLa MKP-3 transfected, phospho-Erk imaging KS statistic, at 10 µM, cells stimulated with TPA for 15 min;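 as to inhibition: phospho-Erk level distribution per well compared with pooled transfected vehicle control wells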
# [4] = target: Dual specificity protein phosphatase 6 (Homo sapiens) (UniProt Q16828); assay: as above; details: HeLa MKP-3 transfected, phospho-Erk imaging KS statistic; at 10 µM; stronger effect = higher value; cells stimulated with TPA for 15 min
# [5] = target: Voltage-gated potassium channel subunit beta-2 (Rattus norvegicus) (UniProt P62483); assay: inhibitors of rat Kvbeta2 reductase activity – biochemical, NADPH fluorescence, primary screen (AID 622;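 active = fluorescence slope higher than the sample average by over 3 SD, cut at about -0.22 in these data, passing the limit was not always enough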;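 also: slope of raw intensity against log time taken from 70 to 1610 s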); details: recombinant KvBeta, 4-cyanobenzaldehyde reduction, at 10 µM, stronger effect = higher value
# [6] = target: Voltage-gated potassium channel subunit beta-2 (Rattus norvegicus) (UniProt P62483); assay: enhancers of rat Kvbeta2 NADPH turnover – biochemical, NADPH fluorescence, primary screen (AID 623;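 active = NADPH fluorescence slope more negative than the mean of all samples by about 3 SD, 99.7% confidence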;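 also: fluorescence intensity change per second fitted from 20 to 320 s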); details: Recombinant KvBeta, NADPH fluorescence decrease slope, 10 min; at 10 µM; stronger effect = lower value
# [7] = target: Muscarinic acetylcholine receptor M4 (Homo sapiens) (UniProt P08173); assay: M4-linked GIRK flux change, two-sided – cell-based, HEK293 M4/GIRK, thallium flux, BTC-AM, M4 allosteric agonist project, primary screen (AID 625;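 active = fluorescence slope after compound addition differing from the mean of all tested samples at 99.7% confidence, mostly higher but some lower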;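 also: thallium influx through GIRK channels coupled to M4 in HEK293 cells with BTC-AM dye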); details: at 10 µM, actives lie on both sides
# In short: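 assay system = HEK293 cells with M4 receptor and GIRK channels | medium = pH 7.3 thallium assay buffer | doses = 10 µM final, single point | timing = cells overnight at 37 °C, BTC-AM loading 1 h, reads 2 min total | signal = BTC-AM fluorescence, 1 Hz kinetic reads | read-out = post-addition slope, 15–24 s, of baseline-normalized fluorescence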
# [8] = inhibitors of larval lipid processing in zebrafish, primary screen, whole organism, PED6 fluorescence, gall bladder and intestine (AID 686;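 active = a full or partial loss of lipid-probe fluorescence in the fish gall bladder, intestine or both, judged by eye; inactive = no fluorescence loss, or compound toxic to the fish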;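 also: larvae 5 to 7 days old with five fish per well; signal comes from phospholipase A2 cleavage of quenched PED6 carried via bile; overnight exposure to compound and PED6 before scoring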); details: Zebrafish larvae PED6 lipid processing, fluorescence scoring; screened at 20 µM (by protocol)
# In short: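 Also added: quenched phospholipase substrate PED6, 100 nM final, ingested by larvae; System: zebrafish larvae, 5-7 d; Quantity: 5 larvae per well; Compound: 20 µM single dose; Schedule: overnight compound and PED6 incubation; Read-out: visual per-well fluorescence inhibition score; Measured by: By-eye fluorescence microscopy; Medium: E3.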
# [9] = loss of swimming-algae plug formation – whole organism, Chlamydomonas reinhardtii, WT vs cilia-less mutant, absorbance, 96-well, primary screen (AID 463189;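 active = inhibition at or above 50% relative to wild type and mutant plate controls; inactive = inhibition below 50%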;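 also: 0% = wild type cc124 cells in DMSO and 100% = ciliumless bld1 mutant cells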); details: Chlamydomonas reinhardtii gravitaxis, OD600 absorbance, 2 days; at 10 µM; stronger effect = higher value
# [10] = measured here: cell density z-score
# [11] = measured here: nuclear c-Myc green intensity z-score
# [12] = measured here: nuclear pErk red intensity z-score, stronger effect = higher value
# Sequence of Voltage-gated potassium channel subunit beta-2 (Rattus norvegicus) (P62483 whole entry, looked up): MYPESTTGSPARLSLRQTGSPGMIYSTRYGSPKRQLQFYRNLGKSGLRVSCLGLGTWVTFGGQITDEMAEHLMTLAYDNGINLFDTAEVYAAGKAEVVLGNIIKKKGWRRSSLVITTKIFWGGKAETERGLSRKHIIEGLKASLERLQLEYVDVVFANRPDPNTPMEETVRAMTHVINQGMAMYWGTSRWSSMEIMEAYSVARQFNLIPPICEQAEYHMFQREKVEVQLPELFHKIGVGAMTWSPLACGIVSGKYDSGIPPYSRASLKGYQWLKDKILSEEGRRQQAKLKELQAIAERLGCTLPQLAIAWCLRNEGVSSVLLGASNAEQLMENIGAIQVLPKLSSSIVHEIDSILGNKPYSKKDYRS
# Sequence of Muscarinic acetylcholine receptor M4 (Homo sapiens) (P08173 whole entry, looked up): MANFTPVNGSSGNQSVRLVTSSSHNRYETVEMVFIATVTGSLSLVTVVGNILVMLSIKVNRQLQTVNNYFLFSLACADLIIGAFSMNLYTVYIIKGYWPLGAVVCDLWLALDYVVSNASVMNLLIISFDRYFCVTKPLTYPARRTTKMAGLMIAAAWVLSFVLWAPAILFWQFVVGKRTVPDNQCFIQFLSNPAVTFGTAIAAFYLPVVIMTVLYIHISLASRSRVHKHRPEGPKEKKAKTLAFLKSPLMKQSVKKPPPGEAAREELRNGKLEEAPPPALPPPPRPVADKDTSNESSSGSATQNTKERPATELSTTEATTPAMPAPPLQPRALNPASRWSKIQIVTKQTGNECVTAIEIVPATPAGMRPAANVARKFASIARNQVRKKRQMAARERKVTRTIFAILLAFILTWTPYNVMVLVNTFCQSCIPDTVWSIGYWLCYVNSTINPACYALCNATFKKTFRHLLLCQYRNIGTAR
# Sequence of Dual specificity protein phosphatase 6 (Homo sapiens) (Q16828 whole entry, looked up): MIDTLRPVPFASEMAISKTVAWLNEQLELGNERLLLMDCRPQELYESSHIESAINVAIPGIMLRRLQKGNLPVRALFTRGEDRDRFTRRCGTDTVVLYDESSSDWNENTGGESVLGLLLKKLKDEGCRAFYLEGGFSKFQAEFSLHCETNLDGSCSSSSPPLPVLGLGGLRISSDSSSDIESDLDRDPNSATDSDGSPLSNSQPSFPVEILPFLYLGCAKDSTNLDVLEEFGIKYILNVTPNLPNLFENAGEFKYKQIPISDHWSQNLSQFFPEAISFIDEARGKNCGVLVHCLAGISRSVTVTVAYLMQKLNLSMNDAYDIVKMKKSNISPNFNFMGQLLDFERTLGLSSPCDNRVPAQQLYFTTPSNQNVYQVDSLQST
Structure (SMILES),cell count [1],inhibition [1],inhibition [2],nuclei count [2],"z-score [3, 10]","z-score [3, 11]","z-score [3, 12]",inhibition [4],fluorescence slope [5],NADPH fluorescence slope [6],fluorescence slope [7],outcome [8],inhibition [9]
CCCCCSc1nc(C)c(CC(=O)O)c(=O)[nH]1,400,-8.8% (inactive),-27.1% (inactive),114%,0.718,-0.507,-1.88,1.04% (inactive),-0.477 (inactive),-5.1e-06 (inactive),0.00563 (inactive),inactive,34.5% (inactive)
Brc1ccc2c(c1)CNc1c(ncnc1N1CCOCC1)O2,521,-0.7% (inactive),2% (inactive),90%,-1.15,1.47,1.59,3.42% (inactive),-0.429 (inactive),2.8e-05 (inactive),0.00419 (inactive),inactive,24.2% (inactive)
CCC1SC2=NC(C)=C(C(=O)OCCOC)C(c3ccc(C(=O)OC)cc3)N2C1=O (configuration not stated),441,-11.9% (inactive),-71.6% (inactive),154%,0.414,-0.811,-0.806,-2.29% (inactive),-0.411 (inactive),-4.9e-05 (inactive),0.0052 (inactive),inactive,6.13% (inactive)
CCOc1ccc(C2C(C#N)=C(N)Oc3cc(C)n(CCN4CCOCC4)c(=O)c32)cc1OCC (configuration not stated),556,-10.8% (inactive),-15.2% (inactive),167%,-0.219,1.25,-0.841,-10.1% (inactive),-0.458 (inactive),-4.1e-05 (inactive),0.0054 (inactive),inactive,7.88% (inactive)
CCCc1nc2n[nH]c(N)c2c2c1CCCC2,478,-12.3% (inactive),-64.3% (inactive),118%,-0.479,-0.89,-1.19,-2.09% (inactive),-0.48 (inactive),-0.000102 (inactive),0.00548 (inactive),inactive,-1.38% (inactive)
CC(O)CNc1nc2c(c(=O)n(C)c(=O)n2C)n1CCc1ccccc1 (configuration not stated),710,-2.3% (inactive),-92.1% (inactive),180%,0.422,-1.99,1.04,5.95% (inactive),-0.464 (inactive),-0.000209 (active),0.00739 (inactive),inactive,23% (inactive)
Cn1c(=O)c2c(nc(NCc3ccc4c(c3)OCO4)n2Cc2ccccc2Cl)n(C)c1=O,634,-6% (inactive),-29.1% (inactive),104%,0.0435,2.04,0.82,-2.09% (inactive),-0.41 (inactive),-9.6e-06 (inactive),0.00449 (inactive),inactive,-8.68% (inactive)
CCCC(=O)N1CCc2[nH]c3ccccc3c2C1,502,4.2% (inactive),1.1% (inactive),167%,0.76,0.615,-0.975,-5.62% (inactive),-0.485 (inactive),-2.8e-05 (inactive),0.0054 (inactive),inactive,-3.97% (inactive)
Cc1c(C)c2cc(Cl)c(O)c(CN3CCCC(C)C3)c2oc1=O (configuration not stated),540,-4.7% (inactive),45.7% (inactive),94.2%,0.999,0.842,-1.58,9.37% (inactive),-0.0221 (inactive),-5.4e-06 (inactive),0.00608 (inactive),inactive,-7.68% (inactive)
Cc1nc(N2CCN(C(=O)c3ccc(Cl)cc3)CC2)c(C#N)c2c1COC(C)(C)C2,522,8.1% (inactive),7% (inactive),95.8%,-0.225,-0.286,0.404,1.98% (inactive),-0.335 (inactive),-2.3e-05 (inactive),0.00518 (inactive),inactive,129% (active)
CC1(C)Cc2c(C#N)c(OCC(=O)c3ccccc3)nc(-c3ccoc3)c2CO1,547,-9.6% (inactive),14.2% (inactive),98.1%,0.66,-1.5,-0.876,-0.233% (inactive),-0.465 (inactive),2.6e-05 (inactive),0.00542 (inactive),inactive,56.8% (active)
CCc1nc2c(sc3nc(N4CCOCC4)c4c(c32)CC(C)(C)OC4)c(=O)o1,537,0.8% (inactive),-123% (inactive),140%,-0.303,0.948,-1.15,3.42% (inactive),-0.479 (inactive),-8.3e-05 (inactive),0.00481 (inactive),inactive,-8.15% (inactive)
CC(C)COC(=O)CCNc1n[nH]c(=O)[nH]c1=O,622,-4.8% (inactive),-26.4% (inactive),174%,0.623,-0.835,-0.389,-11.5% (inactive),-0.505 (inactive),-4.2e-05 (inactive),0.00627 (inactive),inactive,-4.85% (inactive)
O=C(c1coc(=O)c(Br)c1)N1CCOCC1,718,2.4% (inactive),-137% (inactive),181%,-0.0624,0.26,0.186,-4.7% (inactive),-0.429 (inactive),3.1e-07 (inactive),0.00447 (inactive),inactive,14.2% (inactive)
